Data set [1] relates to HT-29. Description: Antitumor activity against human HT-29 cells xenografted in nude BALB/c mouse assessed as tumor weight level at 40 mg/kg, ip dosed every day for 21 days (reference value: 1.49 +/- 0.27 g). The data set is classed as functional. For orientation: Xenograft models place foreign cells or tissue in a host animal.
The test system of data set [2] is HT-29. Description: Induction of autophagy in human HT-29 cells assessed as increase in Beclin-1 protein level incubated for 72 hrs by Western blot analysis. The data set is classed as functional, cell-based. In short, it runs like this: (§1)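 HT29 cells (1.5×10^5/mL) were treated for 72 h and lysed. Lysate (0.05 mg/lane) was run on 12% SDS-PAGE and transferred to nitrocellulose. After blocking in 5% non-fat milk, blots were probed for Bax, Bcl-2, cleaved caspase-3, cleaved PARP, LC3, p62 and beclin-1. Levels were normalised to β-actin, and means ± SD taken from three independent assays.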

In data set [3] the test system is HT-29. Description: Induction of apoptosis in human HT-29 cells assessed as increase in Bax protein level incubated for 72 hrs by Western blot analysis. The data set is classed as functional, cell-based. The gist of the method:
as §1
In general terms: In western blotting, separated proteins are transferred to a membrane and probed.

Data set [4] is described as follows: Drug metabolism assessed as GSTpi (unknown origin) mediated compound fluorescence activation at 1 uM in presence of 50 uM H2O2 by HPLC analysis. The conditions noted are these: human. It is filed as ADME.
Data set [5] in a line: Drug metabolism assessed as GSTpi (unknown origin) mediated compound fluorescence activation at 1 uM in presence of 1 mM Na+ by HPLC analysis. It is filed as ADME. The following applies: human. In short, it runs like this:
(§2)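 Selectivity test: compound (1 µM) with catalytic GSTπ and each analyte in water with 1% (v/v) DMSO at pH 4.0, 37 °C for 0.5 h. Analytes were cations at 1 mM; amino acids, vitamin C, Na2S and GSH at 100 µM. Readout was fluorescence emission spectra (excitation 440 nm, recorded 450–650 nm).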

Data set [6] in a line: Drug metabolism assessed as GSTalpha (unknown origin) mediated 1-(3,4,5-trimethoxyphenyl)-9H-pyrido[3,4-b]indol-3-amine formation at 40 uM in presence of 0.8 mM GSH by HPLC analysis. The following applies: human. The data set is classed as ADME. The gist of the method: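 HPLC measurement of amine release after incubating compound (40 µM) with GSH (0.8 mM) and GSTπ or GSTα at 0.03 µg/ml.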

A short description of data set [7]: Toxicity in ICR mouse assessed as induction of animal death at 240 to 300 mg/kg, ip measured after 4 days. The data set is classed as organism-based. The conditions noted are these: in vivo, 96 h. The gist of the method:
(§3)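 Female ICR mice, randomised, n = 10 per group. Single intraperitoneal dose of 240.0, 300.0, 375.0, 468.8 or 585.9 mg/kg, or vehicle. Deaths recorded at 1 h, 4 h, days 1–4 and days 5–14. Body weight, drinking, eating and activity observed over 14 days. Survival percentage taken on day 14; LD50 derived from the dose–mortality data.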

Data set [8] in a line: Toxicity in ICR mouse assessed as induction of abnormality in body weight level at 240 mg/kg, ip for 14 days. The data set is classed as organism-based. The conditions noted are these: in vivo, 336 h. In short, it runs like this:
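Female ICR mice (n = 10 per group) given a single intraperitoneal dose at 240.0, 300.0, 375.0, 468.8 or 585.9 mg/kg, or vehicle. Deaths recorded at 1 h, 4 h and daily through day 14. Body weight, drinking, eating and activity observed for abnormality; LD50 derived from mortality.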

A short description of data set [9]: Drug metabolism assessed as GSTpi (unknown origin) mediated compound fluorescence activation at 1 uM in presence of 50 uM […] by HPLC analysis. It is filed as ADME. The conditions noted are these: human.
Data set [10] in a line: Toxicity in ICR mouse assessed as induction of animal death at 240 to 375 mg/kg, ip measured after 1 day. The data set is classed as organism-based. The conditions noted are these: in vivo, 24 h. The gist of the method: as §3
The nature of data set [11]: Drug metabolism assessed as GSTpi (unknown origin) mediated compound fluorescence activation at 1 uM in presence of 1 mM Mg2+ by HPLC analysis. It is filed as ADME. The following applies: human. In short, it runs like this: as §2
In data set [12] the test system is HT-29. Description: Induction of apoptosis in human HT-29 cells assessed as reduction in Bcl2 protein level incubated for 72 hrs by Western blot analysis. It is filed as functional, cell-based. In short, it runs like this: as §1
Data set [13] in a line: Drug uptake in human CCD-841 cells at 1 uM measured within 10 mins by confocal fluorescence microscopy. It is filed as ADME, cell-based. The gist of the method: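 Cells were seeded at 2×10^5 in glass-bottom dishes and allowed to attach. Medium was then replaced with DMEM containing 1 µM compound. Confocal images were taken every minute for 60 min with a 40× water objective, 405 nm laser and 480–530 nm filter. Intracellular fluorescence intensity was quantified.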

Consider `COc1cc(-c2nc(NC(=O)OCC3=CCCCC3=O)cc3c2[nH]c2ccccc23)cc(OC)c1OC`, for which the Activity in data set [1] was 0.48 g; in [2] it was “Dose-dependent effect”; in data set [3], “Dose-dependent effect”; in data set [7] it was “Non-Toxic”; in data set [8] it was “Non-Toxic”; in data set [10] it was “Non-Toxic”. For the same compound, the Activity result in [12] was “Dose-dependent effect”. Further, the Drug metabolism result in data set [4], in data set [5], in data set [6], in data set [9] and in [11] was “Metabolite_Notdetected” in each case. Moreover, the Drug uptake result in data set [13] is given as “Not Active”.

Values taken from ChEMBL document CHEMBL4622976, “Development of pH/Glutathione-Responsive Theranostic Agents Activated by Glutathione S-Transferase π for Human Colon Cancer” (J Med Chem, 2020).
